Experimental findings from ChEMBL document CHEMBL6134900 (J Med Chem, 2025) are described below.

Active and inactive are the calls of the source. No cut-off for these calls is given here.

Series [1] concerns the target T1, Protein cereblon/SWI/SNF-related matrix-associated actin-dependent regulator of chromatin subfamily A member 2 (Homo sapiens, UniProt P51531+Q96SW2). The experiment in a line: PROTAC activity at CRBN/SMARCA2 in human H322 cells harboring SMARCA4 mutant assessed as induction of SMARCA2 degradation at 1 uM in presence of bortezomib by immunoblot analysis. The format is cell-based. Background: In western blotting, separated proteins are transferred to a membrane and probed.

Series [2] can be described thus: Drug metabolism in mouse liver microsomes assessed as oxidative dealkylation and mono-oxygenation mediated M3 metabolite formation at 10 uM incubated for 60 mins by LC-UV-HRMS analysis. The series is classed as ADME, Microsome. The note with it: 1 h. Put shortly:
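Compound at 10 μM incubated with mouse liver microsomes at 37 °C for 60 min. Metabolites detected by LC-UV-HRMS, structures proposed from MS and MS2 data, and each metabolite given as a percentage.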
(Microsomes from liver hold many membrane-bound enzymes, among them those of drug oxidation.)

A short description of series [3]: Drug concentration in C57BL/6 mouse plasma at 5 mg/kg, po administered once daily for 3 days and measured at 24 hrs post last dose. The format is ADME, organism-based. The following applies: time 3 day. The method in brief: (§1)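 Oral dosing once daily for 3 days: 5–80 mg/kg in C57BL/6 mice, 10–80 mg/kg in CrbnI391V mice. Euthanized 24 h after last dose. Plasma drug level measured. Spleen SMARCA2 by Western blot against actin loading control, relative to vehicle.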

Series [4] is described as follows: Antitumor activity against human NCI-H1568 cells harboring SMARCA4 mutant xenografted in female athymic nude mouse assessed as tumor growth inhibition at 40 mg/kg, po administered once daily via gavage for 13 days relative to control. The following applies: NCI-H1568, 312 h, time 13 day, read-out: TGI. The format is functional. The method in brief:
(§2)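 Cells (H1568 2 × 10^6, H2023 10 × 10^6, HCC515 5 × 10^6) in PBS:Matrigel 1:1, 200 μL, injected subcutaneously into flanks of 6–8-week-old females. Randomized at mean tumor volume 60 mm3 (H1568) or <200 mm3 (others). Dosed in 0.5% methylcellulose + 0.2–1% Tween-80, sonicated on ice. Caliper tumor volume and body weight tracked, mean ± SEM.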
(In xenograft studies the graft and the host belong to different species.)

Series [5] can be described thus: In vivo PROTAC activity at CRBN/SMARCA2 in C57BL/6 mouse assessed as induction of SMARCA2 degradation in spleen at 80 mg/kg, po administered once daily via gavage for 3 days by Western blotting analysis relative to control. The format is functional. The note with it: time 3 day. Put shortly: as §1
The nature of series [6]: In vivo PROTAC activity at CRBN I391V mutant/SMARCA2 in mouse assessed as SMARCA2 degradation in spleen at 80 mg/kg, po administered once daily for 3 days and measured at 24 hrs post last dose by Western blotting analysis relative to control. The format is functional. The following applies: time 3 day. Put shortly: (§3)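 CrbnI391V mice given 10, 20, 40 or 80 mg/kg or vehicle orally once daily for 3 days. Euthanised 24 h after the last dose. Spleen SMARCA2 measured by Western blot with actin as loading control, relative to vehicle. Plasma drug level measured at the same time.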

Series [7] in a line: In vivo PROTAC activity at CRBN I391V mutant/SMARCA2 in mouse assessed as SMARCA2 degradation in spleen at 10 to 80 mg/kg, po administered once daily for 3 days and measured at 24 hrs post last dose by Western blotting analysis relative to control. The format is functional. The following applies: dose 10-80 mg/kg, time 3 day. The method in brief: as §3
A short description of series [8]: Toxicity in immunocompromised mouse xenografted with human NCI-H1568 cells assessed as drug tolerance at 80 mg/kg, administered once daily for 21 days. The series is classed as organism-based. The note with it: in vivo, 504 h, time 21 day.
Series [9] deals with NCI-H2030. Kind of series: Antitumor activity against human NCI-H2030 cells harboring KRAS G12C mutant/SMARCA4 mutant assessed as cell growth inhibition incubated for 7 days by Incucyte S3 analysis. The following applies: time 7.0 day. The series is classed as functional, cell-based. The method in brief: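 H2030 cells plated at 500 per well and grown overnight at 37 °C. Treated with 3-fold dilutions of sotorasib, test agent, or both. Confluency imaged every 4 h for 7 days on IncuCyte S3. Synergy scored as Bliss/Lowe consensus, >10 taken as synergy.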

Series [10] concerns NCI-H2030. The experiment in a line: Inhibition of ERK phosphorylation in human NCI-H2030 cells harboring KRAS G12C mutant/SMARCA4 mutant assessed as reduction in p-ERK level at 1.25 uM incubated for 72 hrs in presence of sotorasib by Western blotting analysis. The format is cell-based.
Series [11] concerns the target T1, Protein cereblon/SWI/SNF-related matrix-associated actin-dependent regulator of chromatin subfamily A member 2. Kind of series: PROTAC activity at CRBN/SMARCA2 in human H322 cells harboring SMARCA4 mutant assessed as induction of SMARCA2 degradation at 0.1 uM in presence of MLN4924 by immunoblot analysis. The series is classed as cell-based.
Series [12] has the same target. The experiment in a line: PROTAC activity at CRBN/SMARCA2 in human NCI-H1792 cells harboring wild type SMARCA4 assessed as reduction in SMARCA2 protein level at 20 nM incubated for 24 hrs by TMT mass spectrometric analysis. The series is classed as cell-based.
For series [13], the target named is Transcriptional coactivator YAP1 (Homo sapiens) (UniProt P46937). The experiment in a line: Induction of YAP1 phosphorylation at S109 residue in human H322 cells harboring SMARCA4 mutant at 0.1 uM incubated for 96 hrs by immunoblot analysis. The format is cell-based. The note with it: filed as activator.
Series [14] in a line: Half life in male CD-1 (ICR) mouse at 25 mg/kg, po measured up to 24 hrs by LC-MS/MS analysis. The format is ADME, organism-based. The following applies: in vivo. The method in brief: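 Single 25 mg/kg dose. IP vehicle was 5% DMSO/5% solutol/90% water at 1.25 mg/mL, final pH 4.39, clear solution. Oral vehicle was 0.5% methylcellulose/0.2% Tween 80 in water, opaque suspension. Plasma sampled at 0.25, 0.5, 1, 2, 4, 8 and 24 h. Plasma protein-precipitated with internal standard in acetonitrile, then LC-MS/MS. n = 3 mice per time point, mean.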

Series [15] deals with NCI-H2030. Kind of series: Antitumor activity against human NCI-H2030 cells harboring SMARCA4 mutant xenografted in female athymic nude mouse assessed as tumor growth inhibition at 5 mg/kg, po administered once daily via gavage for 17 days relative to control. The series is classed as functional. The following applies: NCI-H2030, 408 h, time 17 day, read-out: TGI. The method in brief: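 10 × 10^6 H2030 cells in PBS:Matrigel 1:1, 200 μL, injected subcutaneously into flanks of 6–8-week-old females. Randomized at mean tumor volume <200 mm3. Oral gavage once daily in 10% DMSO, 40% PEG300, 1% Tween-80, 49% saline. Caliper tumor volume and body weight monitored, mean ± SEM.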

The nature of series [16]: Toxicity in female athymic nude mouse xenografted with human NCI-H2023 cells harboring SMARCA4 mutant assessed as change in body weight at 5 mg/kg, po administered once daily via gavage for 19 days relative to control. The following applies: in vivo, 456 h, time 19 day. The format is organism-based. The method in brief:
as §2

A short description of series [17]: In vivo PROTAC activity at CRBN/SMARCA2 in female athymic nude mouse xenografted with human NCI-H2023 cells harboring SMARCA4 mutant assessed as SMARCA2 degradation at 5 mg/kg, po administered once daily via gavage for 19 days by Western blotting analysis relative to control. The following applies: time 19 day. The format is functional. The method in brief: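 Female nude mice aged 6–8 weeks carried subcutaneous flank xenografts in PBS/Matrigel 1:1: H2023 at 10 × 10^6 cells or HCC515 at 5 × 10^6 cells. Randomised below 200 mm3. 5 mg/kg or vehicle given by oral gavage once daily for 19 days in 0.5% methylcellulose with Tween-80 (0.2% for H2023, 1% for HCC515). Tumours collected 24 h after dosing. SMARCA2 measured by Western blot against β-actin, relative to vehicle.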

Transcriptional coactivator YAP1 (Homo sapiens), sequence (P46937 whole entry): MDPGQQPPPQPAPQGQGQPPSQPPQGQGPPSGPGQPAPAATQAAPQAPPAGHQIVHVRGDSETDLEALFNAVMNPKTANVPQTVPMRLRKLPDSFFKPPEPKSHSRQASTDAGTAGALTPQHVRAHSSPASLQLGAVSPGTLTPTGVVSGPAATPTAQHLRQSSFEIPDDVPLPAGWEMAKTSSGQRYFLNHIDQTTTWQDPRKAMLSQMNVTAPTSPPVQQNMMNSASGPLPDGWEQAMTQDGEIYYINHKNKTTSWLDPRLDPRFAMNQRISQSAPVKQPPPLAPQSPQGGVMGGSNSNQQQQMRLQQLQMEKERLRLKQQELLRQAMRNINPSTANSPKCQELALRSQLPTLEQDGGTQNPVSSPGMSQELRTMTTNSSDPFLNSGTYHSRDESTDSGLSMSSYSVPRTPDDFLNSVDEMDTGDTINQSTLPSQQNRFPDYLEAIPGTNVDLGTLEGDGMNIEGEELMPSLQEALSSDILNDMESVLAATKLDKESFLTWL

As to `Nc1nnc(-c2ccccc2O)cc1N1CCN(Cc2ccc(N3CCC(CN4CCN(c5ccc6c(c5)C(=O)N(C5CCC(=O)NC5=O)C6=O)CC4)CC3)c(F)c2)CC1` (configuration not stated), the result in series [1] was inactive. In [2], the Drug metabolism result was “metabolite_detected”. In [3], this molecule had a concentration at 72 h of around 100 nM. In addition, in series [4], the inhibition in vivo at 40 mg/kg was 27.6%. For the same molecule, the Activity in series [5] was 70%; in [6] it was 81%; in series [7] it was 11%; in series [8], “Non-toxic”; in the series on NCI-H2030 [9], “Active; Minimal Inhibition Observed”. Also, in the series on NCI-H2030 [10], the inhibition entry is “Active”.
Consider `Nc1nnc(-c2ccccc2O)cc1N1CCN(Cc2ccc(N3CCN(CCOc4cccc5c4C(=O)N(C4CCC(=O)NC4=O)C5=O)CC3)c(F)c2)CC1` (configuration not stated), for which the outcome in series [11] was inactive. For the same molecule, the outcome in series [12] and in series [13] was Active. The same molecule returned a t1/2 in series [14] of 6 h. In addition, the inhibition in vivo at 5 mg/kg with NCI-H2030 [15] came out at 93.4%. For the same molecule, the results for the Activity in [16] and in series [17] were below 10% and 76%, respectively.
